In test [1] the target is T1, Casp2-mediated cleavage of tau at D314 (Homo sapiens, UniProt P42575).
T1 sequence (P42575 170-325 limits assumed): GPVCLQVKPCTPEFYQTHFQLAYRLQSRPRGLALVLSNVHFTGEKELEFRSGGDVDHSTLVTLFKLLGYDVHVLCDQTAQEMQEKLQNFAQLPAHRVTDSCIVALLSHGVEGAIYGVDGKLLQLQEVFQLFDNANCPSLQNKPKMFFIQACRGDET
T1 sequence (P42575 348-452 limits assumed): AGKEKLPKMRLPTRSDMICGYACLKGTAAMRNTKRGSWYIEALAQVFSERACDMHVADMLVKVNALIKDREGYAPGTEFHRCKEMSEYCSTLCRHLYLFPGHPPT
The test is described as follows: in vitro caspase-2-catalyzed tau cleavage assay. It is filed as biochemical.

For test [2], the system named is cultured rat hippocampal neurons expressing P301S tau. It is filed as cell-based. To be noted: 10 μM for 3 days, versus untreated wild-type and P301S tau neurons. In outline:
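Primary hippocampal cultures from Sprague-Dawley rat pups at postnatal day 0 or 1. At 5–7 DIV, neurons were co-transfected with plasmids for DsRed (morphology label) and GFP-tagged wild-type or P301S tau. Test compound was added at 17–18 DIV for 3 days. Live neurons were imaged at 20–21 DIV.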

The target of the next test is Cathepsin B (Homo sapiens, UniProt P07858). Description: Cathepsin B inhibition. The class given is biochemical.
A further test deals with T2, Casp6 (Homo sapiens, UniProt P55212).
T2 sequence (P55212 24-179 limits assumed): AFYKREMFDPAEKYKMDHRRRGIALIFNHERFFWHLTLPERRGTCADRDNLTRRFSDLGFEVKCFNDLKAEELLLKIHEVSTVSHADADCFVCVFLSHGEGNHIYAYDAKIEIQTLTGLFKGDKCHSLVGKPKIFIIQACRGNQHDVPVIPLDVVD
T2 sequence (P55212 194-293 limits assumed): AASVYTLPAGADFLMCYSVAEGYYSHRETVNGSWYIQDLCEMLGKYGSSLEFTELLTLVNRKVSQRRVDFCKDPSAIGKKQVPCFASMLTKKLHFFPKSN
The test is described as follows: in vitro caspase panel assay, Casp6. The class given is biochemical.

Another test concerns the target T3, Casp3 (Homo sapiens, UniProt P42574).
T3 sequence (P42574 29-175 limits assumed): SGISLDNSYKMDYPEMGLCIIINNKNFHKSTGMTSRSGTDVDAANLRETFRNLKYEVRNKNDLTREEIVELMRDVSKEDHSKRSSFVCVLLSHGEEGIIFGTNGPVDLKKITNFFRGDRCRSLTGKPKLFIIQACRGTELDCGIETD
T3 sequence (P42574 176-277 limits assumed): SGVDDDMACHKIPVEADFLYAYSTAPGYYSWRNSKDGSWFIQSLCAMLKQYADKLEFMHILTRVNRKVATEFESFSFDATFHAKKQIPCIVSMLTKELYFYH
Description: fluorescence-based in vitro biochemical. To be noted: for Casp2 Selectivity, Ki (Casp3) / Ki (Casp2): Table 1.

The target in another test is T4, Casp7 (Homo sapiens, UniProt P55210).
T4 sequence (P55210 24-198 limits assumed): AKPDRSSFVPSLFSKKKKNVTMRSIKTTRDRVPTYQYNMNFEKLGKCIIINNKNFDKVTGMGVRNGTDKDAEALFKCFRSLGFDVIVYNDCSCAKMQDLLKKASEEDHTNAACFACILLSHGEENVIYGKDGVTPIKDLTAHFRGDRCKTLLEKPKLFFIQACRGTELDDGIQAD
T4 sequence (P55210 207-303 limits assumed): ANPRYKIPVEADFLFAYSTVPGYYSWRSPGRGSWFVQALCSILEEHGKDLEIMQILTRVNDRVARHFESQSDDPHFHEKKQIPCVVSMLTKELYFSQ
The test is described as follows: in vitro caspase panel assay, Casp7. The class given is biochemical.

In test [3] the test system is primary hippocampal neurons from transgenic mice overexpressing P301S tau. Description: mEPSC recording in primary hippocampal neurons from PS19. Conditions: 10 μM, 3 days; for average frequency of mEPSCs: six groups. It is filed as cell-based, mouse.
For the next test, the target named is T5, Casp1 (Homo sapiens, UniProt P29466).
T5 sequence (P29466 120-297 limits assumed): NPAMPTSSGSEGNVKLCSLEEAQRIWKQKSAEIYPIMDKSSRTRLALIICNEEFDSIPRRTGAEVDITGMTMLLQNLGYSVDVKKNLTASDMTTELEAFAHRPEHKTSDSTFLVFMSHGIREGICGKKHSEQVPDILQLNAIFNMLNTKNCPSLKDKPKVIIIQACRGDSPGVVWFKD
T5 sequence (P29466 317-404 limits assumed): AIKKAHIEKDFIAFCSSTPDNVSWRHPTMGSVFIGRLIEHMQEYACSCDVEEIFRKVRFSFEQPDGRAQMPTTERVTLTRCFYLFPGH
Description: in vitro caspase panel assay, Casp1. The class given is biochemical.

A further test addresses T6, Casp9 (Homo sapiens, UniProt P55211).
T6 sequence (P55211 1-315 limits assumed): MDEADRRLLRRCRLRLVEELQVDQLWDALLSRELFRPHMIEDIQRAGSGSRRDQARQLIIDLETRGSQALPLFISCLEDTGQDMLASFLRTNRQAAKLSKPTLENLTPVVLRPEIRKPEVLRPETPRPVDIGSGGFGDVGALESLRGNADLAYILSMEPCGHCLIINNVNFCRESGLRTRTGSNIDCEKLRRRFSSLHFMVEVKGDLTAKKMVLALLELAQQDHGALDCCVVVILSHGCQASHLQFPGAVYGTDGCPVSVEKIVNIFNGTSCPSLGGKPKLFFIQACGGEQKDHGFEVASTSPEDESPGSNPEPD
T6 sequence (P55211 331-416 limits assumed): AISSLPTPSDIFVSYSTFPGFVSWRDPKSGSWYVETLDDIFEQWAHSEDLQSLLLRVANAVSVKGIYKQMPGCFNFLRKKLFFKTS
Description: in vitro caspase panel assay, Casp9. The class given is biochemical.

The next test has as its target Thrombin a (Homo sapiens, UniProt P00734). The test is described as follows: Thrombin a inhibition. The class given is biochemical.
A further test concerns the target T7, Casp2 (Homo sapiens, UniProt P42575).
T7 sequence (P42575 170-325 limits assumed): T1 sequence (P42575 170-325 limits assumed)
T7 sequence (P42575 348-452 limits assumed): T1 sequence (P42575 348-452 limits assumed)
The test is described as follows: fluorescence-based in vitro biochemical.

*1 amine or outer side, *2 acyl side, *3 side chain or, on linkers, in order; H or OH if unused. Where a SMILES comes first, the peptide text is derived from it. [ ]: non-standard residue; d: D form. X1 = Cc1ccc2c(c1)CCN([*:1])[C@@H]2C(=O)[*:2]

As a reminder, the IC50 is the point on the concentration scale where inhibition reaches its midpoint. Read a low IC50 as inhibition by little substance. As usually defined, the Ki is a measure of affinity in units of concentration, obtained from inhibition or displacement. A high value points to a looser hold on the target. As to `Cc1ccc2c(c1)CCN(C(=O)[C@@H](NC(=O)[C@H](CCCC(=O)O)NC(=O)[C@@H]1Cc3ccccc3N1)C(C)C)[C@@H]2C(=O)N[C@H](C#N)CC(=O)O` [Compound 1, (S)-6-(((S)-1-((S)-1-(((S)-2-carboxy-1-cyanoethyl)carbamoyl)-6-methyl-3,4-dihydroisoquinolin-2(1H)-yl)-3-methyl-1-oxobutan-2-yl)amino)-5-((S)-indoline-2-carboxamido)-6-oxohexanoic acid], the IC50 in test [1] amounted to 2.02 µM. Further, in test [2], the “density of dendritic spines” value is on record as “no significant differences”. For the same compound, at Cathepsin B, the IC50 was 18.6 µM and the “activity at cathepsin B” value was “weak activity”. In addition, at Casp6, the Ki was above 100 µM and the “selectivity Casp2 versus Casp6” value is given as above 2000 fold. For the same compound, on Casp3, the Ki is 0.933 µM and the “Casp2 Selectivity, Ki (Casp3) / Ki (Casp2)” value was found to be 123. In addition, at Casp7, the Ki is 15.8 µM and the “selectivity Casp2 versus Casp7” value was above 2000 fold. Moreover, in [3], the “average amplitude of mEPSC responses, Tau −/+ versus Tau −/− neurons” value is on record as “do not differ significantly”; the “cumulative curve of mEPSC amplitudes, Tau −/+ compared with Tau −/−” value is given as “not significantly shifted”; the “average frequency of mEPSCs” value is reported as “no significant differences”. Also, on Casp1, the Ki was above 100 µM and the “selectivity Casp2 versus Casp1” value is above 2000 fold. Further, on Casp9, the Ki was above 31.6 µM and the “selectivity Casp2 versus Casp9” value is above 2000 fold. On Thrombin a, the IC50 is above 100 µM and the “activity at thrombin” value is reported as “weak activity”. This compound also gave a Ki at Casp2 of 0.00759 µM.
With `CC(=O)N[C@H](C(=O)N[C@@H](CC(=O)O)C(=O)N[C@H](C(=O)N1CCc2cc(C)ccc2[C@H]1C(=O)N[C@H](C=O)CC(=O)O)C(C)C)C(C)C` [Compound 2b, (S)-3-((S)-2-acetamido-3-methylbutanamido)-4-(((S)-1-((S)-1-(((S)-1-carboxy-3-oxopropan-2-yl)carbamoyl)-6-methyl-3,4-dihydroisoquinolin-2(1H)-yl)-3-methyl-1-oxobutan-2-yl)amino)-4-oxobutanoic acid] (Ac-VDV[X1]D-aldehyde), the IC50 at Cathepsin B came to 38 µM. In addition, the Ki is above 100 µM on Casp6, above 31.6 µM at Casp7, 2.75 µM at Casp1 and above 31.6 µM on Casp9. The “Casp2 Selectivity, Ki (Casp3) / Ki (Casp2)” value at Casp3 was 70. For the same compound, in [3], the “cumulative curve of mEPSC amplitudes, Tau −/+ compared with Tau −/−” value is “shifted to the left but less markedly”. In addition, in test [3], the “average frequency of mEPSCs” value is “no significant differences”.

The values above are taken from article PMC9616053 (ACS chemical neuroscience, 2022).
